Laboratory results from publication PMC3399519 (European Journal of Medicinal Chemistry, 2011).
Entries after “also recorded” stand apart in the source; their conditions may differ. Like-named read-outs stand apart in the source and are kept apart here.

Legend:
[1] = test system: HAT activity in HeLa nuclear extracts (histone H4 acetylation); experiment: ELISA acetyltransferase assay with HeLa nuclear extracts, histone H4 peptide; format: biochemical; details: for inhibition of cellular HAT activity (HeLa nuclear extracts): 200 µM compound, histone H4; for inhibition of HAT activity in HeLa nuclear extracts (in words): histone H4 acetylation
In short: (§1)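 HeLa nuclear extract (2.5 µg/mL final protein) acetylates biotinylated histone H3 (aa 1–21) or H4 (aa 2–24) peptide immobilised via streptavidin. Reaction runs 15 min, read by anti-acetyl-lysine ELISA. H3 tested at 50 µM against H4. Triplicates, scaled to no-inhibitor and no-enzyme controls.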

Tip60 [2] = biological target: T1, Tip60 (Homo sapiens, UniProt Q92993); experiment: Radioisotope-labeled histone acetyltransferase assay, Tip60; format: biochemical; details: for Tip60 inhibition (in words): 200 µM compound; for selectivity for Tip60 in comparison with PCAF and p300: recombinant enzyme inhibition assays
T1 sequence (Q92993 whole entry): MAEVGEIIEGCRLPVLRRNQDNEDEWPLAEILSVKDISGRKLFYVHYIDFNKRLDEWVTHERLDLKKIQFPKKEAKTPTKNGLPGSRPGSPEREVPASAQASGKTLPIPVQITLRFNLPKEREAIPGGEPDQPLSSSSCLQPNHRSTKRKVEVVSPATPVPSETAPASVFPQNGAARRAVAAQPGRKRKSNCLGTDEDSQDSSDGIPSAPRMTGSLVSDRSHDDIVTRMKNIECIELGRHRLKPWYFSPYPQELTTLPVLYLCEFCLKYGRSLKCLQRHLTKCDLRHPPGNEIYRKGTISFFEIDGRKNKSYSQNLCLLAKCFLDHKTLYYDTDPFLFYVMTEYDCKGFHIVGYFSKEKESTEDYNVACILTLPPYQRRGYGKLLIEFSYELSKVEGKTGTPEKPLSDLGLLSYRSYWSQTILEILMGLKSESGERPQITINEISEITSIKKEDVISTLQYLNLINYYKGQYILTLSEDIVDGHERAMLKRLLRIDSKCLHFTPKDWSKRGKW

[3] = test system: HAT activity in HeLa nuclear extracts (histone H3 acetylation); format: biochemical; details: 50 µM compound
In short: as §1

[4] = biological target: human recombinant PCAF HAT domain (Homo sapiens, UniProt Q92831); experiment: Radioisotope-labeled histone acetyltransferase assay, PCAF; format: biochemical; details: 200 µM compound
human recombinant PCAF HAT domain, sequence (Q92831 493-658): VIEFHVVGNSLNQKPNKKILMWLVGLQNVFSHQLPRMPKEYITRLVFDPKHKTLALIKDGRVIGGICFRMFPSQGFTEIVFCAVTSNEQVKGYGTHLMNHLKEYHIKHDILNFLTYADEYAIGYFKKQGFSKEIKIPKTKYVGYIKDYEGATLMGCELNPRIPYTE

[5] = biological target: T2, human recombinant p300 HAT domain (Homo sapiens, UniProt Q09472); experiment: Radioisotope-labeled histone acetyltransferase assay, p300; format: biochemical; details: 200 µM compound
T2 sequence (Q09472 1287-1663 limits assumed): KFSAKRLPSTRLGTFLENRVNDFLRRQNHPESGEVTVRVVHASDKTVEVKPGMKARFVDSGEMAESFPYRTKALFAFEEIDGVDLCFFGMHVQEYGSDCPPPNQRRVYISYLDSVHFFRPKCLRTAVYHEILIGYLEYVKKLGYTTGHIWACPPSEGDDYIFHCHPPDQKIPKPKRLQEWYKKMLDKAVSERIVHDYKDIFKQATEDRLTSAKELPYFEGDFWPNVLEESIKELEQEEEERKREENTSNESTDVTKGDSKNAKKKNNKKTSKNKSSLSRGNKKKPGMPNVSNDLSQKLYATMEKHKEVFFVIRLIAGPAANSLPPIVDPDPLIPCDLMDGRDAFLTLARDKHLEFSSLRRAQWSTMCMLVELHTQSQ

Tip60 [6] = biological target: T1, Tip60; experiment: Steady-state kinetic characterization of Tip60 inhibition; format: biochemical
[7] = test system: HAT activity of nuclear extracts of brain tissue samples; format: biochemical, rats; details: 30 µM inhibitor, histone H3 as acetyl acceptor
In short: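 Nuclear extracts come from tissue of different brain regions, at 40 µg/mL protein, standardised by protein content. Biotinylated histone H3 peptide (aa 1–21) is streptavidin-immobilised as acceptor. Buffer: 50 mM HEPES pH 7.4 with Triton X-100, EDTA, BSA and DTT. Inhibitor at 30 µM, 15 min reaction, anti-acetyl-lysine ELISA. Triplicates for each of two animals, blanks subtracted.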

p300 [8] = details: read-out: IC50 p300; Souto et al. ref 11; cited from earlier work
PCAF [9] = details: read-out: IC50 PCAF; estimated by Kundu et al. ref 7; cited from earlier work
PCAF [10] = details: read-out: IC50 PCAF; previous characterization with a different assay ref 12; cited from earlier work
p300 [11] = details: read-out: IC50 p300; estimated by Kundu et al. ref 7; cited from earlier work
HEP G2 cells = HEP G2 cells ref 12; cited from earlier work

Tip60 inhibition (in words) (Tip60 [2])	inhibition of cellular HAT activity (HeLa nuclear extracts) [1]	Structure (SMILES)	further results
		CCCCCCCc1ccc(CCc2cc(O)cc(O)c2C(=O)O)cc1 [compound 15]	potency on HeLa nuclear extracts compared to recombinant Tip60 [1]: more potent on HeLa nuclear extracts than for the recombinant Tip60
also inhibited the Tip60 HAT activity	> 50%	CCCCCCCCCCc1cccc(O)c1C(=O)O [compound 17]	inhibitory potency on histone H3 acetylation compared to histone H4 acetylation [3]: almost equal potency for both histones
also inhibited the Tip60 HAT activity	> 50%	CC(C)CCCC(C)CCOc1ccc(CCc2cccc(O)c2C(=O)O)cc1 (stereo not shown) [6a]	
also inhibited the Tip60 HAT activity	> 50%	CCCCCCCCCCCCCC#Cc1ccccc1C(=O)OC [compound 11]	
very poor inhibitors		CCCCCc1cccc(O)c1C(=O)O [6h]	inhibition of HAT activity in HeLa nuclear extracts (in words) [1]: strongly reduced HAT inhibitory potency; also recorded: poor inhibition
also inhibited the Tip60 HAT activity	> 50%	CCCCCCCc1ccc(CCc2cccc(O)c2C(=O)O)cc1 [compound 20]	effect on PCAF activity (in words) [4]: no inhibitory impact; also recorded: no observable inhibitory effect; inhibition at 200 µM (Tip60 [2]; read-out: inhibition of Tip60 activity, 200 µM compound, 100 nM Tip60, 10 µM Ac-CoA, 100 µM H4-20): > 76%; effect on p300 activity (in words) [5]: no inhibitory impact; also recorded: no observable inhibitory effect; inhibition pattern with respect to Ac-CoA (Tip60 [6]): essentially competitive with respect to Ac-CoA; inhibition of HAT activity of nuclear extracts of different brain regions [7]: equal potency to AA
very weakly inhibit		CCCCCOc1ccc(CCc2cccc(O)c2C(=O)O)cc1C(C)O (stereo not shown) [6d]	potency on HeLa nuclear extracts compared to recombinant Tip60 [1]: more potent on HeLa nuclear extracts than for the recombinant Tip60
also inhibited the Tip60 HAT activity	> 50%	CCCCCCCCCCCCCCCc1cc(O)cc(O)c1C(=O)O [compound 18]	selectivity for Tip60 in comparison with PCAF and p300 (Tip60 [2]): selective for Tip60
also inhibited the Tip60 HAT activity	> 50%	CCCCCOc1ccc(CCc2cccc(O)c2C(=O)O)cc1 [compound 24]	effect on PCAF activity (in words) [4]: enhance the PCAF activity significantly; inhibitory potency on histone H3 acetylation compared to histone H4 acetylation [3]: opposite
also inhibited the Tip60 HAT activity	> 50%	CCCCCOc1ccc(CCc2cccc(O)c2C(=O)O)cc1C(C)=O [6c]	
also inhibited the Tip60 HAT activity	> 50%	CCCCCCCCCCCCCCCc1ccccc1C(=O)O [compound 12]	
also inhibited the Tip60 HAT activity	> 50%	CCCCCCCOc1ccc(CCc2cccc(O)c2C(=O)O)cc1C(C)=O [6f]	
also inhibited the Tip60 HAT activity	> 50%	CCCCCCCCCCc1cc(O)cc(O)c1C(=O)O [compound 19]	selectivity for Tip60 in comparison with PCAF and p300 (Tip60 [2]): selective for Tip60
also inhibited the Tip60 HAT activity	> 50%	CCCCCOc1ccc(/C=C\c2cccc(O)c2C(=O)O)cc1 [compound 21]	effect on PCAF activity (in words) [4]: enhance the PCAF activity significantly; inhibition of histone acetylation in HEP G2 cells compared to 16 (AA) (HEP G2 cells): more potent inhibitor of histone acetylation than 16 (AA); selectivity for Tip60 in comparison with PCAF and p300 (Tip60 [2]): selective for Tip60; inhibition of HAT activity in HeLa nuclear extracts (in words) [1]: high inhibitory activity; inhibitory potency on histone H3 acetylation compared to histone H4 acetylation [3]: opposite

Structure (SMILES)	Tip60 inhibition (in words) (Tip60 [2])	inhibition of cellular HAT activity (HeLa nuclear extracts) [1]	further results
CCCCCCCCCCCCCCOc1ccc(CCc2cccc(O)c2C(=O)O)cc1 [compound 25]	only modest inhibitory activity; also recorded: also inhibited the Tip60 HAT activity	> 50%	inhibitory potency on histone H3 acetylation compared to histone H4 acetylation [3]: opposite
CCCCCCCCCCCCCCCc1cccc(O)c1C(=O)O [16 (AA), 6-pentadecylsalicylic acid, reference compound]	almost completely; also recorded: also inhibited the Tip60 HAT activity	> 50%	IC50 (p300 [8]): 50 to 100 µM; IC50 (PCAF [9]): 5 µM; inhibition at 200 µM (Tip60 [2]; read-out: inhibition of Tip60 activity): > 76%; inhibitory potency on histone H3 acetylation compared to histone H4 acetylation [3]: almost equal potency for both histones; IC50 (PCAF [10]): ~1000 µM; IC50 (p300 [11]): 8.5 µM
COCCOc1ccc(CCc2cccc(O)c2C(=O)O)cc1 [6b]	very weakly inhibit; also recorded: very poor inhibitors		inhibition of HAT activity in HeLa nuclear extracts (in words) [1]: strongly reduced HAT inhibitory potency; also recorded: poor inhibition
